The source made the active and inactive calls. No cut-off for these calls is given here.
Assays:
Yellow fever virus [1] = test: Antiviral activity against YFV Jimenez infected in Syrian golden hamster assessed as survival of animal at 10 mg/kg, ip bid for 7 days; format: functional; conditions: route intraperitoneal
Syrian golden hamster [2] = test: Toxicity in YFV infected Syrian golden hamster assessed as survival of animals at 100 mg/kg/day, ip bid for 7 days; format: organism-based, Mesocricetus auratus; parameters: route intraperitoneal; conditions: in vivo, 168 h
In short: (§1)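 Female Syrian golden hamsters (~100 g), toxicity-control groups of three, sham-infected. Drug suspended in saline or 0.4% carboxymethyl cellulose, given i.p. b.i.d. 12 h apart from −4 h through 7 days. Mortality checked daily; weight taken at 0, 3 and 6 dpi, with change taken as 3-to-6 dpi difference.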

[3] = Selectivity index, ratio of CC50 for african green monkey Vero cells to EC50 for YFV infected in Vero cells; format: functional
In short: (§2)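 Jimenez hamster-adapted YFV at 10 CCID50/well on Vero or CV-1 monolayers; seven drug concentrations added 5–10 min before virus; 37°C for 6 days. CPE scored microscopically, then neutral red uptake (0.34% dye, 2 h, eluted and quantified). EC50 derived; CC50 from uninfected drug-treated cells; SI = CC50/EC50.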

Yellow fever virus [4] = test: Antiviral activity against YFV Jimenez infected in Syrian golden hamster liver treated 4 hrs before viral challenge assessed as weight change at 100 mg/kg/day, ip bid for 8 days; format: functional; conditions: route intraperitoneal
Yellow fever virus [5] = test: Antiviral activity against YFV Jimenez infected in Syrian golden hamster liver assessed as weight change at 100 mg/kg/day, ip bid for 8 days administered after 5 day post-infection; format: functional; conditions: route intraperitoneal
[6] = Toxicity in MDBK cells; format: cell-based, Bos taurus; conditions: cattle
Yellow fever virus [7] = test: Antiviral activity against YFV infected in african green monkey Vero cells assessed as reduction in cytopathic effect after 6 days; format: functional, organism-based; conditions: 144 h; in short: as §2
Yellow fever virus [8] = test: Antiviral activity against YFV Jimenez infected in Syrian golden hamster assessed as weight change at 32 mg/kg, po bid for 7 days; format: functional
Yellow fever virus [9] = test: Antiviral activity against YFV Jimenez infected in Syrian golden hamster liver assessed as alanine aminotransferase at 100 mg/kg/day, ip bid for 8 days administered after 3 days post-infection; format: functional; conditions: route intraperitoneal
In short: (§3)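 YFV (Jimenez)-infected female hamsters were treated b.i.d. i.p. or p.o. Serum was drawn by ocular sinus at 6 dpi. ALT was read with a colorimetric kit adapted to microplates: substrate plus serum for 30 min at 37°C, then colour reagent and developer, absorbance at 505 nm. Values are IU/liter against saline controls.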

Yellow fever virus [10] = test: Antiviral activity against YFV Jimenez infected in Syrian golden hamster liver assessed as alanine aminotransferase at 100 mg/kg/day, ip bid for 8 days administered after 2 days post-infection; format: functional; conditions: route intraperitoneal; in short: as §3
Yellow fever virus [11] = test: Antiviral activity against YFV Jimenez infected in Syrian golden hamster assessed as mean day to death after 21 days post-infection at 10 mg/kg, ip bid for 7 days; format: functional; conditions: route intraperitoneal
Yellow fever virus [12] = test: Antiviral activity against YFV Jimenez infected in Syrian golden hamster assessed as serum alanine aminotransferase at 10 mg/kg, ip bid for 7 days; format: functional; conditions: route intraperitoneal; in short: as §3
[13] = Selectivity index, ratio of CC50 for african green monkey CV1 cells to EC50 for YFV infected in CV1 cells; format: functional, CV-1; in short: as §2
Yellow fever virus [14] = test: Antiviral activity against YFV Jimenez infected in Syrian golden hamster assessed as serum alanine aminotransferase at 100 mg/kg, ip bid for 7 days; format: functional; conditions: route intraperitoneal; in short: as §3
Yellow fever virus [15] = test: Antiviral activity against YFV Jimenez infected in Syrian golden hamster assessed as mean day to death after 21 days post-infection at 32 mg/kg, ip bid for 7 days; format: functional; conditions: route intraperitoneal
Yellow fever virus [16] = test: Antiviral activity against YFV Jimenez infected in Syrian golden hamster assessed as weight change at 10 mg/kg, ip bid for 7 days; format: functional; conditions: route intraperitoneal
Yellow fever virus [17] = test: Antiviral activity against YFV Jimenez infected in Syrian golden hamster assessed as survival of animal at 100 mg/kg, bid ip for 7 days; format: functional, organism-based; parameters: dose 100 mg/kg
Yellow fever virus [18] = test: Antiviral activity against YFV Jimenez infected in Syrian golden hamster assessed as serum alanine aminotransferase at 100 mg/kg, po bid for 7 days; format: functional; in short: as §3
Yellow fever virus [19] = test: Antiviral activity against YFV Jimenez infected in Syrian golden hamster assessed as survival of animal at 32 mg/kg, ip bid for 7 days; format: functional, organism-based; parameters: dose 32 mg/kg
Yellow fever virus [20] = test: Antiviral activity against YFV infected in african green monkey CV1 cells assessed as reduction in cytopathic effect after 6 days; format: functional, organism-based; conditions: CV-1, 144 h; in short: as §2
Yellow fever virus [21] = test: Antiviral activity against YFV Jimenez infected in Syrian golden hamster liver treated 4 hrs before viral challenge assessed as mean day to death at 100 mg/kg/day, ip bid for 8 days; format: functional; conditions: route intraperitoneal
Yellow fever virus [22] = test: Antiviral activity against YFV Jimenez infected in Syrian golden hamster liver assessed as mean day to death at 100 mg/kg/day, ip bid for 8 days administered after 5 day post-infection; format: functional; conditions: route intraperitoneal
Syrian golden hamster [23] = test: Toxicity in YFV infected Syrian golden hamster assessed as assessed as weight change at 32 mg/kg/day, ip bid for 7 days; format: organism-based, Mesocricetus auratus; parameters: route intraperitoneal; conditions: in vivo, 168 h; in short: as §1
Yellow fever virus [24] = test: Antiviral activity against YFV Jimenez infected in Syrian golden hamster liver assessed as alanine aminotransferase at 100 mg/kg/day, ip bid for 8 days administered after 5 day post-infection; format: functional; conditions: route intraperitoneal; in short: as §3
Yellow fever virus [25] = test: Antiviral activity against YFV Jimenez infected in Syrian golden hamster assessed as serum alanine aminotransferase at 32 mg/kg, po bid for 7 days; format: functional; in short: as §3
Yellow fever virus [26] = test: Antiviral activity against YFV Jimenez infected in Syrian golden hamster assessed as mean day to death after 21 days post-infection at 100 mg/kg, po bid for 7 days; format: functional
[27] = Selectivity index, ratio of CC50 for MDBK cells to […] for BVDV; format: functional

Structure (SMILES): NC(=O)c1nccn([C@@H]2O[C@H](CO)[C@@H](O)[C@H]2O)c1=O
- Activity (Yellow fever virus [1]): 80%
- Activity (Syrian golden hamster [2]): Non-toxic
- Ratio CC50/EC50 [3]: 1
- Activity (Yellow fever virus [4]): 6 g
- Activity (Yellow fever virus [5]): -6.9 g
- CC50 [6]: 2900 µM
- EC50 (Yellow fever virus [7]): > 100 µg/mL
- Activity (Yellow fever virus [8]): 4.4 g
- Activity (Yellow fever virus [9]): 79 IU/L
- Activity (Yellow fever virus [10]): 57 IU/L
- Activity (Yellow fever virus [11]): 8 days
- Activity (Yellow fever virus [12]): 174 IU/L
- Ratio CC50/EC50 [13]: 1
- Activity (Yellow fever virus [14]): 56 IU/L
- Activity (Yellow fever virus [15]): >21 days
- Activity (Yellow fever virus [16]): -1.8 g
- Activity (Yellow fever virus [17]): Active
- Activity (Yellow fever virus [18]): 56 IU/L
- Activity (Yellow fever virus [19]): Active
- EC50 (Yellow fever virus [20]): > 100 µg/mL
- Activity (Yellow fever virus [21]): >21 days
- Activity (Yellow fever virus [22]): 7.4 days
- Activity (Syrian golden hamster [23]): 8.3 g
- Activity (Yellow fever virus [24]): 205 IU/L
- Activity (Yellow fever virus [25]): 61 IU/L
- Activity (Yellow fever virus [26]): >21 days
- Ratio CC50/EC50 [27]: 207

— ChEMBL document CHEMBL1145477, “Activity of T-1106 in a hamster model of yellow Fever virus infection” (Antimicrob Agents Chemother, 2007)
